Screening data (PubChem)
An excerpt weighted towards active compounds, which were near 1.6% of everything screened.
Tb MetRS inh = T. brucei MetRS inhibitors, primary screen, biochemical, luminescence. methionyl-tRNA synthetase (Trypanosoma brucei brucei). purified T. brucei MetRS, ATP depletion, Kinase-Glo luminescence. inhibition, % at 11.9 µM. hit rate 0.4% among 360,000;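 active = inhibition above a per-plate cutoff of the control wells' mean inhibition plus 3 SD, cut at about 5.5% in these data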
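Dosing: 11.9 µM single point; system: parasite MetRS enzyme; technique: luminescence of leftover ATP; times: 15 min enzyme-compound preincubation, 2 h reaction, 10 min detection, 25 °C; replicates: each compound tested once; read-out basis: percent inhibition relative to median high and low control wells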
p97 ATPase inh = inhibitors of human p97 ATPase, primary screen, biochemical; Transitional endoplasmic reticulum ATPase (Homo sapiens), P55072; recombinant p97 ATPase, Kinase-Glo ATP luminescence, 3 h; inhibition, % at 8 µM; hit rate 0.42% among 220,000; AID 1481, 2009; in the data active = inhibition above about 15%
p47phox inh = p47phox/p22phox peptide binding inhibitors, primary screen, biochemical, uHTS, NADPH oxidase regulatory subunit | Neutrophil cytosol factor 1 (Homo sapiens), P14598 | fluorescence polarization, 2 h | inhibition, % at 24.7 µM | hit rate 0.53% among 220,000 | AID 1274, 2008
SUMO HTRF inh = inhibitors of in vitro SUMOylation cascade, primary screen, biochemical, HTRF, uHTS; HTRF SUMOylation assay, SAE1/SAE2 + UBC9; inhibition, % at 35 µM; hit rate 0.36% among 290,000; in the data active = inhibition above about 50%, passing the limit was not always enough
Target sequence (P63279 whole entry, looked up): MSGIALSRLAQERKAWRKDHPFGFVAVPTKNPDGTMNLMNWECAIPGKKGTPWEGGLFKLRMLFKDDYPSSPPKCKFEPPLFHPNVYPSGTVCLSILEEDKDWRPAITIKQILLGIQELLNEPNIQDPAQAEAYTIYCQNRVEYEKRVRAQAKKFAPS
14-3-3 Bad PPI = inhibitors of 14-3-3 zeta/Bad binding, primary screen, biochemical, TR-FRET, bovine 14-3-3 zeta; 14-3-3 protein zeta/delta (Bos taurus), P63103; TR-FRET 14-3-3zeta/Dy647-pBad peptide displacement, 1 h; inhibition, % at 21.7 µM; hit rate 0.71% among 220,000;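 active = inhibition above about 70%, limit read from the data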
Target sequence (P63103 whole entry, looked up): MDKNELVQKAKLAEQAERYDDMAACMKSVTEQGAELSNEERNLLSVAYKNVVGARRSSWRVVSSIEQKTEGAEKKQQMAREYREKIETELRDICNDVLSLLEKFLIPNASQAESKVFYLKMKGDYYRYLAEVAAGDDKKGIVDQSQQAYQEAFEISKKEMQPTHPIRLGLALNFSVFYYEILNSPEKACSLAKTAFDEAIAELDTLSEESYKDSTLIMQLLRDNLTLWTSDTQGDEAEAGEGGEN
eIF4E-4G inh = eIF4E–eIF4G protein interaction inhibitors, primary screen, biochemical, uHTS, TR-FRET, eIF4GI fragment; hit rate 0.37% among 220,000; inhibition, % at 21.7 µM; TR-FRET eIF4E-eIF4GI(517-606) binding, 2 h
Each line names hits and unclear results; the compound was inactive in the other large screens; [ ] = remark or other dose.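 Rule for the calls, unless noted: active = inhibition above about 30% (limit read from the data); inactive = the rest.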

CCOC(=O)c1ccccc1NC(=O)COC(=O)CCNS(=O)(=O)c1ccc(C)c(C)c1	none (no result: p97 ATPase inh, p47phox inh, SUMO HTRF inh, 14-3-3 Bad PPI, eIF4E-4G inh)
O=C(CC1S/C(=N/N=C/C=C/c2ccccc2)NC1=O)Nc1ccc(Cl)c(Cl)c1 (centres undefined)	SUMO HTRF inh 68
CN(C)CCNC(=O)/C(=C/c1ccc(-c2ccc(Cl)cc2)o1)NC(=O)c1ccccc1	none
C/C(=N\NC(N)=O)c1cccc(Cl)c1	14-3-3 Bad PPI 75[fluorescence artefact?]
CN(C)c1ccc2nc3ccc(=[N+](C)C)cc-3sc2c1	p47phox inh active
COc1ccc(NC(=O)N[C@H]2C=C[C@@H](CC(=O)NC3CCC3)O[C@@H]2CO)cc1	none (no result: p97 ATPase inh, p47phox inh, SUMO HTRF inh, 14-3-3 Bad PPI, eIF4E-4G inh)
O=C(COc1ccc(Cl)cc1Cl)Nc1ccc(CN2CCCCC2)cc1	p47phox inh 38
COc1ccc(Nc2nc(N)nc(CCl)n2)cc1	none
Cn1c(-c2ccc(F)cc2)cnc1SCC(=O)Nc1ccccc1	none
COC(=O)N/N=C/c1cccs1	none
Cc1cc(C)nc(SCCC(=O)Nc2ccccc2)n1	p47phox inh 88
O=C(Nc1ccc(Br)cc1)c1ccccc1CC[N+](=O)[O-]	none
CNc1cncc(-c2ccc(OCCCN(C)C)nc2)n1	none (no result: p97 ATPase inh, p47phox inh, SUMO HTRF inh, 14-3-3 Bad PPI, eIF4E-4G inh)
Nc1cc(Cl)ccc1Oc1ccccc1	none
CN1C(=S)N(c2cccnc2)C(=O)/C1=C\c1ccc(N(C)C)cc1	p47phox inh 86, 14-3-3 Bad PPI 79
Fc1ccccc1NC(=S)Nc1cccc2cnccc12	SUMO HTRF inh 98
Cc1cc(C)cc(NC(=O)c2ccccc2CC[N+](=O)[O-])c1	eIF4E-4G inh 76
CCOC(=O)c1nc2cc3n(c(C)c-2c1C)C(C)C(C)=C3C (centres undefined)	p47phox inh 56
O=C(C[C@H]1C(=O)N(Cc2cccnc2)C[C@@H]1Cc1ccccc1)Nc1ccccc1	none (no result: p97 ATPase inh, p47phox inh, SUMO HTRF inh, 14-3-3 Bad PPI, eIF4E-4G inh)
CCc1ccc(N(C(=O)c2csnn2)C(C(=O)NCc2ccccc2)c2ccco2)cc1 (centres undefined)	14-3-3 Bad PPI 95[fluorescence artefact?]
C=CCn1c(-c2ccoc2)n[nH]c1=S	eIF4E-4G inh 65
CN(C)c1ccc(N=c2sc3ccccc3n2C)cc1	eIF4E-4G inh 38[fluorescence artefact?]
CCc1cc(CNC(=O)CC2C(=O)NCCN2Cc2c(F)cccc2Cl)on1 (centres undefined)	p47phox inh 91
O=C(O)/C=C/c1cn(-c2ccccc2)nc1-c1ccccc1	none (no result: p97 ATPase inh, p47phox inh, 14-3-3 Bad PPI, eIF4E-4G inh)
O=C1NCCCC2c3c(cc(Br)c(O)c3Br)OC12N1CCOCC1 (centres undefined)	none
COc1cccc2sc(Nc3nc(-c4cc5ccccc5oc4=O)cs3)nc12	14-3-3 Bad PPI 94.4[fluorescence artefact?]
O=C(NCc1ccccc1)C(C1CC1)n1c(=O)c(-c2cc3ccccc3[nH]2)nc2ccccc21 (centres undefined)	none (no result: p97 ATPase inh, p47phox inh, SUMO HTRF inh, 14-3-3 Bad PPI, eIF4E-4G inh)
O=C1CN=C(Nc2ccccc2)N1Cc1cccs1	14-3-3 Bad PPI 72
COc1ccc(O)c(/C=C(\C#N)C(=O)Nc2cccnc2)c1	eIF4E-4G inh 37
O=[N+]([O-])c1ccc(C2=Nn3cnnc3SC2)cc1	eIF4E-4G inh 62.4
CC(=O)Nc1ccnc(-c2cccnc2)n1	eIF4E-4G inh 86
CC(C)c1ccc(CNCCCSc2ncccn2)cc1	none (no result: p97 ATPase inh, p47phox inh, 14-3-3 Bad PPI, eIF4E-4G inh)
COc1cc(CO)cc(Br)c1OCc1cccnc1	none
